Measured values from publication PMC6923798 (Bioorganic chemistry, 2018).

Legend:
[1] = test system: SK-OV-3; assay: NCI in vitro five dose anticancer assay; format: cell-based, human
[2] = test system: MDA-MB-468; assay: NCI in vitro five dose anticancer assay; format: cell-based, human
[3] = test system: DU-145; assay: NCI in vitro five dose anticancer assay; format: cell-based, human
[4] = test system: KM12; assay: NCI in vitro five dose anticancer assay; format: cell-based, human
[5] = test system: OVCAR-4; assay: NCI in vitro five dose anticancer assay; format: cell-based, human
[6] = test system: OVCAR-8; assay: NCI in vitro five dose anticancer assay; format: cell-based, human
[7] = test system: RXF 393; assay: NCI in vitro five dose anticancer assay; format: cell-based, human
[8] = test system: RPMI-8226 cell line; assay: NCI in vitro one dose anticancer assay; format: cell-based; details: Homo sapiens, RPMI-8226, 48 h, read-out: % growth inhibition
How it was run: (§1)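 NCI protocol. Test compound added once at 10−5 M to ~60 human tumour lines from nine subpanels. Incubated 48 h at 37 °C, 5% CO2, 95% air, 100% relative humidity. Endpoint by sulforhodamine B protein staining with spectrophotometric absorbance. Growth of treated cells reported as percent of untreated cells.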

[9] = test system: K-562 cell line; assay: NCI in vitro one dose anticancer assay; format: cell-based; details: Homo sapiens, K562, 48 h, read-out: % growth inhibition
How it was run: as §1

[10] = test system: EGFR, p-EGFR, Src and p-Src in K562 cells; assay: Western blot analysis in K562 cells; format: cell-based, human; details: K562 cells, 0.2, 0.8, 1.6 μM, 24 h
How it was run: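 K562 cells incubated 24 h with test compound at 0.2, 0.8 or 1.6 μM, or DMSO. 50 μg protein resolved on 8 or 10% SDS-PAGE and transferred to PVDF. Blocked 1 h in PBS with 3% non-fat milk, 1% BSA, 0.5% Tween-20. Primary antibody overnight, then HRP-IgG 1 h at room temperature. ECL detection on X-ray film.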

[11] = test system: NCI-H460; assay: NCI in vitro five dose anticancer assay; format: cell-based, human
[12] = test system: U251; assay: NCI in vitro five dose anticancer assay; format: cell-based, human
[13] = test system: OVCAR-5; assay: NCI in vitro five dose anticancer assay; format: cell-based, human
[14] = test system: K-562; assay: MTT anti-proliferative assay; format: cell-based, human; details: Homo sapiens, K562, 24 h, read-out: IC50 ± SD, K-562
[15] = test system: M14; assay: NCI in vitro five dose anticancer assay; format: cell-based, human
[16] = test system: STAT3; assay: STAT3 activation assay; format: cell-based, human; details: K-562 cells, 10 μM, 24 h, nuclear extracts
How it was run: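 K562 cells seeded overnight in 10 cm plates, then given vehicle, test compound (10 μM) or WP1066 (positive control) for 24 h. Nuclear fractions extracted by kit. STAT3 activation measured in nuclear extracts by TransAM STAT3 ELISA per manufacturer. Mean ± SD of three independent experiments, each in triplicate.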

[17] = test system: MDA-MB231/ATCC; assay: NCI in vitro five dose anticancer assay; format: cell-based, human
[18] = test system: LOX IMVI; assay: NCI in vitro five dose anticancer assay; format: cell-based, human; details: 48 h
[19] = test system: NCI-H23; assay: NCI in vitro five dose anticancer assay; format: cell-based, human
[20] = test system: PC-3; assay: NCI in vitro five dose anticancer assay; format: cell-based, human
[21] = test system: SR cell line; assay: NCI in vitro one dose anticancer assay; format: cell-based; details: Homo sapiens, 48 h, read-out: % growth inhibition
How it was run: as §1

[22] = test system: UACC-62; assay: NCI in vitro five dose anticancer assay; format: cell-based, human
[23] = test system: NCI/ADR-RES; assay: NCI in vitro five dose anticancer assay; format: cell-based, human; details: 48 h
[24] = test system: SF-539; assay: NCI in vitro five dose anticancer assay; format: cell-based, human
[25] = test system: BT-549; assay: NCI in vitro five dose anticancer assay; format: cell-based, human
[26] = test system: SK-MEL-28; assay: NCI in vitro five dose anticancer assay; format: cell-based, human
[27] = test system: ACHN; assay: NCI in vitro five dose anticancer assay; format: cell-based, human; details: 48 h
[28] = test system: HT29; assay: NCI in vitro five dose anticancer assay; format: cell-based, human
[29] = target: c-Src (Homo sapiens, UniProt P12931); assay: Src kinase assay; format: biochemical
Sequence of c-Src (P12931 whole entry): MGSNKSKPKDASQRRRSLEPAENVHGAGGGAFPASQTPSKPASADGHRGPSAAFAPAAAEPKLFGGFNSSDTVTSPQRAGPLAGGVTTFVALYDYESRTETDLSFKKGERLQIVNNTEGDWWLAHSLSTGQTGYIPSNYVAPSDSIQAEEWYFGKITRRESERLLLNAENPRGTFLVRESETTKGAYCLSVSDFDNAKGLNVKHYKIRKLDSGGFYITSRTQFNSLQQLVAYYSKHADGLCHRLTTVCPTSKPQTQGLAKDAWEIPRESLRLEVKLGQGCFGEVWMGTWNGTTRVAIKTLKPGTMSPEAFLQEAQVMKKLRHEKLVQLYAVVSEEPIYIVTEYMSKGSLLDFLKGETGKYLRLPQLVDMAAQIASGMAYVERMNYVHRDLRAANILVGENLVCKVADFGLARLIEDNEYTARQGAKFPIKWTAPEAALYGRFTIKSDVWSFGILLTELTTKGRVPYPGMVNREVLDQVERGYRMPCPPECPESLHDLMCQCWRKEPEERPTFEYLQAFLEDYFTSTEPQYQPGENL

[30] = test system: SW-620; assay: NCI in vitro five dose anticancer assay; format: cell-based, human
[31] = test system: HCT-116; assay: NCI in vitro five dose anticancer assay; format: cell-based, human

`COc1ccc(C=CC(=O)c2ccc(NC(=O)CSc3nnc(-c4cc(OC)c(OC)c(OC)c4)o3)cc2)cc1` [Compound 8v, N-(4-(3-(4-Methoxyphenyl)acryloyl)phenyl)-2-((5-(3,4,5-trimethoxy-phenyl)-1,3,4-oxadiazol-2-yl)thio)acetamide] showed a GI50 ([1]; Homo sapiens, SK-OV-3, 48 h) of 2.42 µM, a TGI ([1]; SK-OV-3, Ovarian Cancer, five dose, 48 h, SRB) of 5.68 µM and a GI50 ([2]; Homo sapiens, MDA-MB-468, 48 h) of 2.1 µM. The TGI ([2]; MDA-MB-468, Breast cancer, five dose, 48 h, SRB) was 5.02 µM, the TGI ([3]; DU-145, Prostate Cancer, five dose, 48 h, SRB) was 3.21 µM and the GI50 ([3]; Homo sapiens, DU-145, 48 h) was 1.75 µM. For the same compound, the GI50 ([4]; Homo sapiens, KM12, 48 h) was 1.77 µM, the TGI ([4]; KM12, Colon Cancer, five dose, 48 h, SRB) was 3.40 µM and the GI50 ([5]; Homo sapiens, OVCAR-4, 48 h) was 2 µM. For the same compound, the TGI ([5]; OVCAR-4, Ovarian Cancer, five dose, 48 h, SRB) was 4.62 µM, the GI50 ([6]; Homo sapiens, OVCAR-8, 48 h) was 2.32 µM and the TGI ([6]; OVCAR-8, Ovarian Cancer, five dose, 48 h, SRB) was 5.73 µM. For the same compound, the GI50 ([7]; Homo sapiens, RXF 393, 48 h) was 1.74 µM, the TGI ([7]; RXF 393, Renal Cancer, five dose, 48 h, SRB) was 3.54 µM and the inhibition at 10 µM [8] was 31.3 to 144%. For the same compound, the inhibition at 10 µM [9] was 35.8 to 152%, the “protein expression levels of p-EGFR, EGFR, p-Src and Src” value [10] was “downregulated” and the GI50 ([11]; Homo sapiens, NCI-H460, 48 h) was 2 µM. It also gave a TGI ([11]; NCI-H460, Non-Small Cell Lung Cancer, five dose, 48 h, SRB) of 3.85 µM, a GI50 ([12]; Homo sapiens, U-251, 48 h) of 1.68 µM and a TGI ([12]; U251, CNS cancer, five dose, 48 h, SRB) of 3.18 µM. The GI50 ([13]; Homo sapiens, OVCAR-5, 48 h) was 1.72 µM, the TGI ([13]; OVCAR-5, Ovarian Cancer, five dose, 48 h, SRB) was 3.30 µM and the IC50 [14] was 1.95 ± 0.18 µM. The GI50 ([15]; Homo sapiens, M14, 48 h) was 1.6 µM, the TGI ([15]; M14, Melanoma, five dose, 48 h, SRB) was 3.30 µM and the “inhibition of STAT3 activation” value [16] was “most effective”. It also gave a GI50 ([17]; Homo sapiens, MDA-MB-231, 48 h) of 1.82 µM, a TGI ([17]; MDA-MB231/ATCC, Breast cancer, five dose, 48 h, SRB) of 3.50 µM and a GI50 ([18]; Homo sapiens) of 0.32 µM. It also gave a TGI ([18]; Melanoma, five dose, SRB) of 1.28 µM, a GI50 ([19]; Homo sapiens, NCI-H23, 48 h) of 1.88 µM and a TGI ([19]; NCI-H23, Non-Small Cell Lung Cancer, five dose, 48 h, SRB) of 3.97 µM. For the same compound, the GI50 ([20]; Homo sapiens, PC-3, 48 h) was 1.75 µM, the TGI ([20]; PC-3, Prostate Cancer, five dose, 48 h, SRB) was 3.30 µM and the inhibition at 10 µM [21] was 32.9 to 160%. For the same compound, the GI50 ([22]; Homo sapiens, UACC-62, 48 h) was 1.73 µM, the TGI ([22]; UACC-62, Melanoma, five dose, 48 h, SRB) was 3.43 µM and the GI50 ([23]; Homo sapiens) was 2.42 µM. For the same compound, the TGI ([23]; Ovarian Cancer, five dose, SRB) was 7.03 µM, the GI50 ([24]; Homo sapiens, SF-539, 48 h) was 1.64 µM and the TGI ([24]; SF-539, CNS cancer, five dose, 48 h, SRB) was 3.03 µM. The TGI ([25]; BT-549, Breast cancer, five dose, 48 h, SRB) was 2.81 µM, the GI50 ([25]; Homo sapiens, BT-549, 48 h) was 1.4 µM and the GI50 ([26]; Homo sapiens, SK-MEL-28, 48 h) was 1.74 µM. It also gave a TGI ([26]; SK-MEL-28, Melanoma, five dose, 48 h, SRB) of 3.40 µM, a GI50 ([27]; Homo sapiens) of 1.72 µM and a TGI ([27]; Renal Cancer, five dose, SRB) of 3.22 µM. It also gave a TGI ([28]; HT29, Colon Cancer, five dose, 48 h, SRB) of 3.62 µM, a GI50 ([28]; Homo sapiens, HT-29, 48 h) of 1.83 µM and an IC50 [29] of 0.96 ± 0.2 µM. For the same compound, the GI50 ([30]; Homo sapiens, SW-620, 48 h) was 1.86 µM, the TGI ([30]; SW-620, Colon Cancer, five dose, 48 h, SRB) was 3.60 µM and the TGI ([31]; HCT-116, Colon Cancer, five dose, 48 h, SRB) was 1.94 µM. For the same compound, the GI50 ([31]; Homo sapiens, HCT-116, 48 h) was 0.5 µM.
